What is called IC50 is the concentration that inhibits the measured activity by half.

This note sets out measurements from ChEMBL document CHEMBL5034049, “Flavonol-Based Carbon Monoxide Delivery Molecule with Endoplasmic Reticulum, Mitochondria, And Lysosome Localization” (ACS Med Chem Lett, 2022).

Active and inactive are the calls of the source. No cut-off for these calls is given here.

The subject of series [1] is RAW264.7. The series can be described thus: Cytotoxicity against mouse RAW264.7 cells assessed as reduction in cell viability incubated for 24 hrs under dark condition by MTT assay. The format is cell-based. The note with it: RAW264.7, 24 h. For orientation: Tetrazolium dyes change colour on reduction, which living cells bring about.
For series [2], the system named is A549. The series can be described thus: Cytotoxicity against human A549 cells assessed as reduction in cell viability incubated for 24 hrs under dark condition by MTT assay. The note with it: A549, 24 h. Type of series: cell-based.
The subject of series [3] is RAW264.7. The series can be described thus: Antiinflammatory activity against LPS-stimulated mouse RAW264.7 cells assessed as inhibition of TNF-alpha production incubated for 4 hrs followed by illumination with blue LED array for 1 hr and later incubated for 6 hrs under dark conditions followed by LPS stimulation for 1 hr by ELISA. Type of series: functional, cell-based. The note with it: time 12.0 hrs. The method, boiled down:
(§1)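 TNF-α suppression in RAW 264.7 macrophages challenged with LPS. Dark and illuminated treatments run as independent experiments. Mean ± SEM from three independent experiments, compared with the LPS positive control and with the matching non-illuminated treatment.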
On the technique in general: In an ELISA, binding on a coated surface is turned into a signal by an enzyme label.

Series [4] relates to HFL1. The series can be described thus: Cytotoxicity against human HFL1 cells assessed as reduction in cell viability incubated for 24 hrs under dark condition by MTT assay. The format is cell-based. The following applies: HFL1, 24 h.
The subject of series [5] is A549. The series can be described thus: Cytotoxicity against human A549 cells assessed as inhibition of cell viability preincubated under visible light-induced CO release condition for 1 hr followed by incubation with drug for 23 hrs by MTT assay. The format is functional, cell-based.
Series [6] deals with RAW264.7. The series can be described thus: Cytotoxicity against mouse RAW264.7 cells assessed as reduction in cell viability up to 100 uM incubated for 24 hrs under dark condition by MTT assay. The note with it: raw264.7, 24 h. The format is cell-based.
In series [7] the test system is A549. The series can be described thus: Cytotoxicity against human A549 cells assessed as reduction in cell viability up to 100 uM incubated for 24 hrs under dark condition by MTT assay. The format is cell-based. The following applies: a549, 24 h.
The test system of series [8] is HFL1. The series can be described thus: Cytotoxicity against human HFL1 cells assessed as reduction in cell viability up to 100 uM incubated for 24 hrs under dark condition by MTT assay. Type of series: cell-based. The note with it: hfl1, 24 h.
Series [9] in a line: Drug uptake in human A549 cells assessed as clustering of emission at 1 uM after 1 hr by confocal microscopy. Type of series: ADME, cell-based. The note with it: a549, 1 h. The method in brief:
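A549 cells exposed 1 h at 1 μM with a media control. Hoechst nuclear counterstain. Confocal imaging at 63×, compound emission read in the green channel.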

Series [10] can be described thus: Drug uptake in mouse RAW264.7 cells at 5 uM after 4 hrs by Hoechst 33258 staining based fluorescence microscopic analysis. Type of series: ADME, cell-based. The note with it: raw264.7, 4 h.
The nature of series [11]: Drug uptake in human A549 cells at 1 uM after 4 hrs by Hoechst 33342 staining based fluorescence microscopic analysis. The note with it: a549, 4 h.
Series [12] in a line: Drug uptake in human HFL1 cells at 1 uM after 4 hrs by Hoechst 33258 staining based fluorescence microscopic analysis. Type of series: ADME, cell-based. The note with it: hfl1, 4 h.
A short description of series [13]: Drug uptake in endoplasmic reticulum of human A549 cells at 25 uM measured after 1 hr by ER-Tracker Red based confocal microscopic analysis. The format is ADME. The following applies: a549, 1 h. The method in brief: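 A549 cells treated 1 h at 25 μM (vehicle 0.4% DMSO), then counterstained with Hoechst 33342 and ER-Tracker Red. Imaged by confocal microscopy. Overlap given as Pearson's colocalization coefficient, mean ± SEM over 27 cells examined individually across three separate experiments. Line intensity profiles of regions of interest taken over 20 μm.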

A short description of series [14]: Drug uptake in lysosome of human A549 cells at 25 uM measured after 1 hr by LysoTracker Red based confocal microscopic analysis. Type of series: ADME, subcellular. The note with it: a549, 1 h.
The nature of series [15]: Drug uptake in mitochondria of human A549 cells at 25 uM measured after 1 hr by MitoTracker Deep Red based confocal microscopic analysis. Type of series: ADME. The following applies: a549, 1 h.
In series [16] the test system is RAW264.7. The series can be described thus: Antiinflammatory activity against LPS-stimulated mouse RAW264.7 cells assessed as inhibition of TNF-alpha production at 40 nM incubated for 10 hrs under dark conditions followed by LPS stimulation for 1 hr by ELISA. The format is functional, cell-based. The following applies: time 11.0 hrs. The method in brief:
as §1

On to `O=c1c(O)c(-c2ccccc2)oc2cc3ccccc3cc12`, for which the IC50 in the series on RAW264.7 [1] came to 47.7 µM; with A549 [2] it was 80.2 µM; in the series on HFL1 [4], 65.1 µM; in the series on A549 [5], 76.1 µM. Also, in the series with RAW264.7 [3], the outcome was Active.
On to `CCN(CC)c1ccc(C(=O)Oc2cc3ccccc3cc2C(=O)O)cc1`, for which the Activity entry in the series on RAW264.7 [6], in the series on A549 [7] and in the series with HFL1 [8] was “Non-Toxic” in each case.
In the case of `O=C(Oc1cc2ccccc2cc1C(=O)O)c1ccccc1`, the Activity result in the series on RAW264.7 [6], in the series with A549 [7] and in the series with HFL1 [8] was “Non-Toxic” throughout.
In the case of `O=C(NCC[P+](c1ccccc1)(c1ccccc1)c1ccccc1)c1ccc(-c2oc3cc4ccccc4cc3c(=O)c2O)cc1`, the values for the IC50 in the series with A549 [2] and with A549 [5] were 14.1 µM and 4.6 µM, respectively.
In the case of `CCN(CC)c1ccc(-c2oc3cc4ccccc4cc3c(=O)c2O)cc1`, the Drug uptake result in series [9], in [10], in series [11], in series [12], in series [13] and in series [14] was “Active” throughout. Besides, in series [15], the Drug uptake entry is given as “Active”. The values for the IC50 in the series on RAW264.7 [1], in the series with A549 [2] and in the series with A549 [5] were 67.2 µM, over 100 µM and 10.7 µM, respectively. Also, the Activity result with A549 [7] and in the series with HFL1 [8] was “Non-Toxic” in each case. Also, the outcome with RAW264.7 [3] and with RAW264.7 [16] was Active.
